From PubChem
Rows were chosen to be rich in hits. Some 2.2% of all compounds tested hit in one or more screens of this group.
G6PDH counter: L. mesenteroides G6PDH inhibition counter-screen | 200,000 compounds, 0.12% hits | Purified L. mesenteroides G6PDH, diaphorase/resazurin coupled fluorescence, 45 min | inhibition, % at 5 µM | AID 1020; in the data active means inhibition above about 50%
Diaph inh CS: counter-screen for diaphorase-based assays: diaphorase inhibitors and chemical oxidizers | AID 1217 | inhibition, % at 20 µM | diaphorase resazurin-to-resorufin fluorescence, NADH, 16 min; bacterial (C. kluyveri) enzyme, not human | 190,000 compounds, 0.69% hits;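 active means primary screen inhibition at 20 µM above a set limit, cut at about 50% in these data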
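System: Bacterial diaphorase enzyme (C. kluyveri) | Incubation: 16-min room-temperature incubation before reading | Benchmarks: No-NADH positive control and DMSO neutral control | Measured by: Resorufin fluorescence 544/590 nm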
PMI act: increases human mannose-6-phosphate isomerase activity. purified human PMI, coupled resazurin fluorescence, 20 min; hits give high values; 1 = vehicle control, 0 substrate-free wells. activation factor at 20 µM. 190,000 compounds, 0.005% hits. AID 1214;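 active means activation factor of 2 or more at 20 µM, relative to plate controls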
PMI act hi M6P: activators of human phosphomannose isomerase at near-saturating mannose 6-phosphate. P34949. coupled PMI enzyme assay, resazurin fluorescence, 20 min; hits give high values; 1 = untreated enzyme, 0 = substrate-free blank. activation factor at 20 µM. 190,000 compounds, 0.34% hits;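 active means activation factor of 2 or more at 20 µM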
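Test system: Human PMI in coupled enzyme assay | Input: 15 ng/mL PMI | Medium: HEPES-buffered pH 7.4 with magnesium and detergent | Compound: One concentration, 20 µM, in 1% DMSO | Incubation: Enzyme reaction with compound 20 min at room temperature | Detection: Diaphorase-driven resazurin-to-resorufin fluorescence, excitation 544, emission 590 nm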
Diaph act CS: activates diaphorase or chemically reduces, flagging diaphorase assay artifacts; Diaphorase/resazurin coupled assay, resorufin fluorescence, 16 min; hits give high values; 1 = vehicle wells, 0 = NADH-free wells; activation factor at 20 µM; AID 1229; 190,000 compounds, 0.005% hits;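 active means diaphorase activity raised at least twofold by the compound at 20 µM; inactive means activation factor below 2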
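Material: Purified diaphorase enzyme from Clostridium kluyveri | Buffer or medium: 50 mM HEPES pH 7.4 with 4.542 mM MgCl2, 0.005% Tween 20 | Times: 16 min enzyme reaction, ambient temperature | Signal: Red resorufin fluorescence at 544/590 nm excitation/emission | Measure: Increased resorufin signal from activators or reducing compounds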
ROMK mod: modulates human ROMK potassium channel activity | Tet-inducible ROMK, thallium flux fluorescence; actives lie on both sides | B-score at 10 µM | 130,000 compounds, 2% hits;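 active means signal ratio slope over the read window, or its plate-corrected B-score, at least 3 SD from the plate mean, either direction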;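 further: B-score of the F/F0 ratio slope over 7 to 12 s after thallium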
Target sequence (P48048 whole entry, looked up): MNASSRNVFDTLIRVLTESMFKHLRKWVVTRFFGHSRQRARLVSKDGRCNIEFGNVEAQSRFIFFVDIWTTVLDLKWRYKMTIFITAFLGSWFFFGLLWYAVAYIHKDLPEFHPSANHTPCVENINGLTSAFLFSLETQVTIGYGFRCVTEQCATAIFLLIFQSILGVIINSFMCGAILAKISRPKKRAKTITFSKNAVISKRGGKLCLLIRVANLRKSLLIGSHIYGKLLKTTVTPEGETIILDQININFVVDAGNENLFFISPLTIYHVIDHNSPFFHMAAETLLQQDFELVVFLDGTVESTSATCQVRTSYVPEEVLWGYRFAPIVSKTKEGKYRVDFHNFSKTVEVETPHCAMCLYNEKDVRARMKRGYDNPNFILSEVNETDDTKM
Large screens that a line does not name were inactive.

CCOC(=O)/C=C/C(=O)Nc1ccccc1-c1ccccc1NC(=O)/C=C/C(=O)OCC	none
Cc1nn(-c2ccccn2)c2c1C(=O)C(Br)CC2 (centres undefined)	Diaph inh CS 82
CC(=O)n1cc([C@H]2C=C(C(=O)N3CCN(Cc4ccccc4)CC3)O[C@@H](OCc3ccc(CO)cc3)C2)c2ccccc21	Diaph inh CS 52 (no result: ROMK mod)
O=C1NC(CCc2ccccc2)C(=O)N1CCOc1cccc(Br)c1 (centres undefined)	none
O=C(COc1ccccc1C(=O)N/N=C\c1ccc(O)c(O)c1)N/N=C/c1ccc(O)c(O)c1	Diaph inh CS 70
O=C(O)/C=C/C(=O)NC1CCC(CC2CCC(NC(=O)/C=C/C(=O)O)CC2)CC1 (centres undefined)	none (no result: ROMK mod)
O=C(O)c1cccc(N/N=C/c2cc(Br)cc(Br)c2O)c1	none
CCOC(=O)C1=C(C)NC2(O)c3ccccc3C(=O)C12O (centres undefined)	none (no result: ROMK mod)
c1ccc2c(c1)[nH]c1c(N3CCOCC3)ncnc12	none (no result: ROMK mod)
O=C(Nc1cccn(Cc2cccc(F)c2)c1=O)NC1CCCCC1	Diaph inh CS 50
CCC(C)(C)C1CCC(=NNc2nc3ccccc3[nH]2)CC1 (centres undefined)	PMI act hi M6P 2
c1ccc(Cc2nnc(N3CCOCC3)c3ccccc23)cc1	G6PDH counter 56
O=C1Cc2cc(CCN3CCN(c4nsc5ccccc45)CC3)c(Cl)cc2N1	none (no result: ROMK mod)
CCN(CC)C(=O)C1CCCN(Cc2cccc(Oc3ccccc3)c2)C1 (centres undefined)	none (no result: G6PDH counter, Diaph inh CS, PMI act, PMI act hi M6P, Diaph act CS)
Clc1ccc(C[n+]2csc3ccccc32)cc1	PMI act hi M6P 2.2
COc1ccc(CNC(=O)c2c(C)oc3c2C(=O)c2ccccc2C3=O)cc1	G6PDH counter 62
COc1cc2cc(Oc3ccc4ccc(=O)oc4c3)c(=O)oc2cc1O	none
Cc1ccc(NC(=O)/C(C#N)=C/c2ccccc2C(F)(F)F)cc1	none
CCOc1cc2c(C#N)c(N3CCCCC3)nc(N)c2c(N)n1	Diaph inh CS 58
CCOC(=O)C(C)On1c(-c2ccccc2)nc2ccc([N+](=O)[O-])cc21 (centres undefined)	PMI act hi M6P 2
CCCCC(=O)N(Cc1ccc(-c2ccccc2-c2nn[nH]n2)cc1)[C@H](C(=O)O)C(C)C	none (no result: ROMK mod)
Nc1c(C(=O)NC2CC2)c2nc3ccccc3nc2n1-c1ccc2c(c1)OCO2	Diaph inh CS 66
CCCN1C(=O)/C(=C/c2ccccc2OCc2ccc(C(=O)O)cc2)NC1=S	none
O=C(c1ccccc1Sc1ccc([N+](=O)[O-])cc1Cl)N1CCOCC1	PMI act hi M6P 2.1
O=C1C=C(N(CCO)Cc2ccccc2)c2ccccc2C1=O	G6PDH counter 54
Cc1sc(NC(=O)c2sc3nc4c(C)cccc4cc3c2N)c(C#N)c1C	Diaph inh CS 59 (no result: ROMK mod)
COc1cccc(-c2nnc3n2N=C(c2cc(OC)ccc2OC)CS3)c1	none
O=C1CN(c2nc(-c3cccs3)nc3sc4c(c23)CCCC4)CCN1	PMI act hi M6P 2.2
O=C1C=C(NCCc2ccccc2)C2(CCCCC2)O1	none
O=C(CN1CC(=O)Oc2ccccc21)OCC(=O)c1ccc(F)cc1	Diaph inh CS 51
C/C(CC(=O)N1CCN(C=O)CC1)=N\NC(=O)c1cc2ccccc2cc1O	Diaph inh CS 88
CCc1cc(N2CCOCC2)cc2c1[nH]c1ccccc12	Diaph inh CS 53 (no result: ROMK mod)
NN/C(=C\[N+](=O)[O-])Nc1ccc(Cl)cc1	PMI act hi M6P 2
CN1c2ccccc2C(C)(C)C12CCCC(=O)N2 (centres undefined)	PMI act hi M6P 2 (no result: ROMK mod)
Cn1nnc(NC(=O)C(c2ccccc2)c2ccccc2)n1	none (no result: ROMK mod)
O=C(N/N=C/c1cccnc1)C(O)(c1ccccc1)c1ccccc1	none (no result: ROMK mod)
CC(=O)NNc1nc(-c2ccccc2)cs1	PMI act hi M6P 2.4
Cc1c(Cl)cccc1NC(=O)NCc1ccncc1	none
COc1ccc2oc(=O)c(/C(C)=N/Nc3nc(-c4cc(C)ccc4C)cs3)cc2c1	PMI act hi M6P 2.3
Cc1ccc(S(=O)(=O)CC(=O)Nc2nc(-c3ccccc3)cs2)cc1	none
